ChEMBL document CHEMBL1795330, “Dual IGF-1R/SRC inhibitors based on a N'-aroyl-2-(1H-indol-3-yl)-2-oxoacetohydrazide structure” (Eur J Med Chem, 2011)

Legend:
[1] = target: Hepatocyte growth factor receptor (Homo sapiens, UniProt P08581); test: Inhibition of c-MET assessed as incorporation of p33 using [gammaP33]-ATP by microplate scintillation counting
In short: (§1)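 Compound added in 10% DMSO. Incubated 80 min at 30 °C, stopped with 2% phosphoric acid, washed with 0.9% NaCl, 33P incorporation counted by scintillation. Activity normalised to no-enzyme and no-inhibitor controls; plates repeated if Z′ < 0.4.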

[2] = target: Insulin-like growth factor 1 receptor (Homo sapiens, UniProt P08069); test: Inhibition of IGF-1R assessed as incorporation of p33 using [gammaP33]-ATP by microplate scintillation counting; in short: as §1
[3] = target: Proto-oncogene tyrosine-protein kinase Src (Homo sapiens, UniProt P12931); test: Inhibition of SRC assessed as incorporation of p33 using [gammaP33]-ATP by microplate scintillation counting; in short: as §1
A549 = test: Antiproliferative activity against human A549 cells at 10 uM after 48 hrs by sulforhodamine B assay relative to control; type: functional; details: A549, 48 h
In short: (§2)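 NCI cell-line screen: cells plated at 5000–40,000/well in medium with 5% foetal bovine serum and 2 mM L-glutamine, preincubated 24 h at 37 °C, 5% CO2. Time-zero plates fixed with TCA at drug addition. Compound from DMSO stock added; 48 h exposure. Cells fixed in situ with cold TCA, stained with 0.4% sulforhodamine B in 1% acetic acid, absorbance 515 nm; growth expressed relative to untreated controls (100%).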

OVCAR-8 = test: Antiproliferative activity against human OVCAR8 at 10 uM after 48 hrs by sulforhodamine B assay relative to control; type: functional; details: OVCAR-8, 48 h; in short: as §2
NCI-H522 = test: Antiproliferative activity against human NCI-H522 at 10 uM after 48 hrs by sulforhodamine B assay relative to control; type: functional; details: NCI-H522, 48 h; in short: as §2

Chain of Hepatocyte growth factor receptor (P08581 whole entry): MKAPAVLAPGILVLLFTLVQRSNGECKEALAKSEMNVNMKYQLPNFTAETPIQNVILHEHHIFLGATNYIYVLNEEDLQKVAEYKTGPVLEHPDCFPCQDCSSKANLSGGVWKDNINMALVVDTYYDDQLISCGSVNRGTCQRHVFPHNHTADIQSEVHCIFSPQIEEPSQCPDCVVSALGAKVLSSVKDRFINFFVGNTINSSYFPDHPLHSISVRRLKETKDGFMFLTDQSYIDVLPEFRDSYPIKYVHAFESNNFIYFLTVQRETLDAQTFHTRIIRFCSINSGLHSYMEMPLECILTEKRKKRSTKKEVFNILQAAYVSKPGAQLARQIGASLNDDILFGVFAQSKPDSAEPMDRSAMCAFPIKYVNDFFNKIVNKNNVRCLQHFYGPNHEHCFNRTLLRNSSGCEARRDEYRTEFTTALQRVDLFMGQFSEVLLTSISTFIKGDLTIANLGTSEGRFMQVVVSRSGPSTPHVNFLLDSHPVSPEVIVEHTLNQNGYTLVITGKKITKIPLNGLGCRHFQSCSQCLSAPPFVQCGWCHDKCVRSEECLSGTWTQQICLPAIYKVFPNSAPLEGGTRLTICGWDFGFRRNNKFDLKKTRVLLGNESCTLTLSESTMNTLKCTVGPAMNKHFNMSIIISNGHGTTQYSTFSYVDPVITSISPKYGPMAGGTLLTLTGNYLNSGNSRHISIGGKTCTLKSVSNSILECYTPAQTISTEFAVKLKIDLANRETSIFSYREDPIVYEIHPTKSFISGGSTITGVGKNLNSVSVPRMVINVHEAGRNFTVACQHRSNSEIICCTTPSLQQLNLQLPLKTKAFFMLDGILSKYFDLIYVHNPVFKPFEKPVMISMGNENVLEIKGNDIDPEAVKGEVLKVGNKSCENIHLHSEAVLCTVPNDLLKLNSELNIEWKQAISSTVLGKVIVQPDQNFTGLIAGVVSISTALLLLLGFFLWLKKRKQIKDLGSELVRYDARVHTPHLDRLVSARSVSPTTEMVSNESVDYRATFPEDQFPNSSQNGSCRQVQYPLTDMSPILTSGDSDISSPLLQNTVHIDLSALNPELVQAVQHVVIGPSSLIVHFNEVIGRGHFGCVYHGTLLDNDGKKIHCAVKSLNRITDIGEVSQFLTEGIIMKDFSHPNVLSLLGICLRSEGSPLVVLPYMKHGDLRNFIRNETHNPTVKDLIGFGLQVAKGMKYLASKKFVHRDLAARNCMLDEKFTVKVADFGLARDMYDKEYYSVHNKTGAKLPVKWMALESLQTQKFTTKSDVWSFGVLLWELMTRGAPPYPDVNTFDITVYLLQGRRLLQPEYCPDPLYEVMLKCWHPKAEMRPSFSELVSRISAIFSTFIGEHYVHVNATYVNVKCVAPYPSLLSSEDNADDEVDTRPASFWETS
Chain of Proto-oncogene tyrosine-protein kinase Src (P12931 2-536 limits assumed): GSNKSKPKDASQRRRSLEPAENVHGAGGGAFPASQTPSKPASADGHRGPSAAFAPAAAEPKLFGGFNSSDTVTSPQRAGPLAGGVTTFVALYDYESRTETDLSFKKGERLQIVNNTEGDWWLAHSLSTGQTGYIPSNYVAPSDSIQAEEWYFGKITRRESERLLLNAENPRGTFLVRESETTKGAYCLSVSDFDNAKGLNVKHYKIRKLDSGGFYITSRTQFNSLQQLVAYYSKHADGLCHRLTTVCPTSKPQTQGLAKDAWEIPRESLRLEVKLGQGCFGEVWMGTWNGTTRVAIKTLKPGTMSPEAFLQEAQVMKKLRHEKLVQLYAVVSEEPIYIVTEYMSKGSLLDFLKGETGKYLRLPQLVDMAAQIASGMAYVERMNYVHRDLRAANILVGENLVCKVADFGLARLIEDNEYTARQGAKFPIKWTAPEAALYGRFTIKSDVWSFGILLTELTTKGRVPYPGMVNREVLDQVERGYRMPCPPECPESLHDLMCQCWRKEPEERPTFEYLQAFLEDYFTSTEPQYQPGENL
Chain of Insulin-like growth factor 1 receptor (P08069 31-736 limits assumed): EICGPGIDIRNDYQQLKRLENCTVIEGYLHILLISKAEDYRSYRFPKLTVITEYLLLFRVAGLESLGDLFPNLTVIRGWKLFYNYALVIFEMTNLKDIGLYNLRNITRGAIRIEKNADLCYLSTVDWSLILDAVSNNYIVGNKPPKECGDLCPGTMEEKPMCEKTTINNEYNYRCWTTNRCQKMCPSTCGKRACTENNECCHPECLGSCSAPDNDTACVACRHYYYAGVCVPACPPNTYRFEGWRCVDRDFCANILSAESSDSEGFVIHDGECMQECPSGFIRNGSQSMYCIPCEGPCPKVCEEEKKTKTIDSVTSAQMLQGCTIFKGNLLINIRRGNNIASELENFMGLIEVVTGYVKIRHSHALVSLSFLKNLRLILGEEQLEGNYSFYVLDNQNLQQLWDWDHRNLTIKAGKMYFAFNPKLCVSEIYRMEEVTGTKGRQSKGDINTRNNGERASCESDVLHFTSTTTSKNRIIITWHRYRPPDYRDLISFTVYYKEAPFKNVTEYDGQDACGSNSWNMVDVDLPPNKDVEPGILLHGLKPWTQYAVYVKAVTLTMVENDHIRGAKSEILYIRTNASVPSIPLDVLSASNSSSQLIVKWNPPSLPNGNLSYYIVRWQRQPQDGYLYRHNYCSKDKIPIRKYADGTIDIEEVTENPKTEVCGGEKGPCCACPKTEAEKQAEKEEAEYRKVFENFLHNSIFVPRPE
Chain of Insulin-like growth factor 1 receptor (P08069 741-1367 limits assumed): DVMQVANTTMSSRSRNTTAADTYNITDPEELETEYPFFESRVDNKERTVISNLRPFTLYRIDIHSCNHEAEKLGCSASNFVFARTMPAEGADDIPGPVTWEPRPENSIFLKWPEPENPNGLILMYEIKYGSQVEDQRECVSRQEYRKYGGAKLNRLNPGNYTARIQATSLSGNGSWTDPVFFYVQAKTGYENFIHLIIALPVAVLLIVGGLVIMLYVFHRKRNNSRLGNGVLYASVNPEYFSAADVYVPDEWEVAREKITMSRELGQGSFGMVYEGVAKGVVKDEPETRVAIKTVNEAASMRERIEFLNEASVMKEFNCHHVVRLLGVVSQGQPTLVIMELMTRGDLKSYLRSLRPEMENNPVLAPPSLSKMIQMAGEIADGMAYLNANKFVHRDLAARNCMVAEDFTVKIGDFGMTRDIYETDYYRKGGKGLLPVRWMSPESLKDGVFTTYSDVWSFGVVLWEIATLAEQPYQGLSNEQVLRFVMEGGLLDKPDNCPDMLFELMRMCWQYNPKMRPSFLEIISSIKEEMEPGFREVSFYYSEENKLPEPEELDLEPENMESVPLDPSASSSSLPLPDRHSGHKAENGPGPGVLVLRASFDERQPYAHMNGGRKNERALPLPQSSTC

Compound | IC50 [1] [µM] | IC50 [2] [µM] | IC50 [3] [µM] | growth, % of control at 10 µM (A549) [%] | growth, % of control at 10 µM (OVCAR-8) [%] | growth, % of control at 10 µM (NCI-H522) [%]
Cc1ccc(CCNC(=O)C(=O)c2c[nH]c3ccccc23)cc1 | > 100 | 52 |  |  |  | 
O=C(NCc1ccc(Cl)cc1)C(=O)c1c[nH]c2ccccc12 | > 100 | > 100 |  |  |  | 
Cc1cncc(Oc2ccc(C(=O)NNC(=O)C(=O)c3c[nH]c4ccccc34)cc2)n1 | > 100 | 31 | 40 |  |  | 
O=C(NNc1ccc(Cl)cc1)C(=O)c1c[nH]c2ccccc12 | > 100 | > 100 |  |  |  | 
COc1ccc(C(=O)NNC(=O)C(=O)c2c[nH]c3ccccc23)cc1 | 96 | 54 |  |  |  | 
O=C(NNc1ccc(Br)cc1)C(=O)c1c[nH]c2ccccc12 | > 100 | > 100 |  |  |  | 
O=C(NNC(=O)c1ccccc1F)C(=O)c1c[nH]c2ccccc12 | 91 | 91 | 96 |  |  | 
O=C(NNC(=O)c1ccc([N+](=O)[O-])cc1)C(=O)c1c[nH]c2ccccc12 | 69 | > 100 |  |  |  | 
Cc1ccc(C(=O)NNC(=O)C(=O)c2c[nH]c3ccccc23)cc1 | 95 | 82 |  |  |  | 
O=C(NNC(=O)c1ccc(C(F)(F)F)cc1)C(=O)c1c[nH]c2ccccc12 | 49 | 4.1 | 1.3 |  |  | 
O=C(NCCc1cccc(Cl)c1)C(=O)c1c[nH]c2ccccc12 | > 100 | > 100 |  |  |  | 
O=C(NCc1ccccc1)C(=O)c1c[nH]c2ccccc12 | > 100 | > 100 |  |  |  | 
O=C(NNc1ccc(I)cc1)C(=O)c1c[nH]c2ccccc12 | > 100 | > 100 |  |  |  | 
COc1ccc(CCNC(=O)C(=O)c2c[nH]c3ccccc23)cc1OC | > 100 | > 100 |  |  |  | 
Cc1ccc(CNC(=O)C(=O)c2c[nH]c3ccccc23)cc1 | > 100 | 63 |  |  |  | 
O=C(NCCc1ccc(Cl)cc1)C(=O)c1c[nH]c2ccccc12 | > 100 | > 100 |  |  |  | 
Cc1nc(-c2ccc(C(=O)NNC(=O)C(=O)c3c[nH]c4ccccc34)cc2)no1 | 95 | 12 | 22 |  |  | 
O=C(NNC(=O)c1ccccc1)C(=O)c1c[nH]c2ccccc12 | > 100 | > 100 |  |  |  | 
O=C(NNC(=O)c1ccc(Cl)cc1)C(=O)c1c[nH]c2ccccc12 | 48 | 16 |  |  |  | 
O=C(NNc1ccccc1)C(=O)c1c[nH]c2ccccc12 | > 100 | > 100 |  |  |  | 
O=C(NCc1cccc(Cl)c1)C(=O)c1c[nH]c2ccccc12 | > 100 | > 100 |  |  |  | 

Stronger by IC50 [1], values ahead:

IC50 [1] [µM] | IC50 [2] [µM] | IC50 [3] [µM] | Compound | growth, % of control at 10 µM (A549) [%] | growth, % of control at 10 µM (OVCAR-8) [%] | growth, % of control at 10 µM (NCI-H522) [%]
8.8 | 0.68 | 0.38 | COCCc1ccc(OCc2cccc(-c3ccc(C(=O)NNC(=O)C(=O)c4c[nH]c5ccccc45)cc3)c2)cc1 |  |  | 
13 | 4.9 | 1.9 | O=C(NNC(=O)c1ccc(-c2ccccc2OCc2ccc(F)cc2)cc1)C(=O)c1c[nH]c2ccccc12 |  |  | 
36 | 4.4 | 5.9 | CC(C)(C)c1ccc(C(=O)NNC(=O)C(=O)c2c[nH]c3ccccc23)cc1 |  |  | 
4.1 | 0.67 | 0.52 | Cc1cc(C(C)(C)C)ccc1OCc1cccc(-c2ccc(C(=O)NNC(=O)C(=O)c3c[nH]c4ccccc34)cc2)c1 | 7.38 | -9.59 | -7.7
7.6 | 0.99 | 0.72 | O=C(NNC(=O)c1ccc(-c2cccc(COc3cccc(C(F)(F)F)c3)c2)cc1)C(=O)c1c[nH]c2ccccc12 |  |  | 
27 | 3.3 | 2.8 | CS(=O)(=O)NCc1cccc(-c2ccc(C(=O)NNC(=O)C(=O)c3c[nH]c4ccccc34)cc2)c1 |  |  | 
5.2 | 0.81 | 0.62 | O=C(NNC(=O)c1ccc(-c2ccccc2COc2cccc(C(F)(F)F)c2)cc1)C(=O)c1c[nH]c2ccccc12 |  |  | 
16 | 4.9 | 3.6 | Cc1ccc(C)n1-c1ccc(C(=O)NNC(=O)C(=O)c2c[nH]c3ccccc23)cc1 |  |  | 
14 | 4 | 4.5 | O=C(NNC(=O)c1ccc(I)cc1)C(=O)c1c[nH]c2ccccc12 |  |  | 
